# TAAR1 antag: antagonists of human TAAR1 | Q96RJ0 | CHO RD-HGA16 TAAR1, Fluo-8 calcium fluorescence, antagonist | inhibition, % at 3 µM | actives 1.5% (n = 360,000) | AID 624466;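 active means inhibition above a per-plate cutoff, the mean inhibition of test compounds on that plate plus 3 SD, cut at about 49% in these data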;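 further: 0% = DMSO plus EC80 beta-PEA response and 100% = DMSO alone without agonist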
#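 Test system – hTAAR1-expressing CHO RD-HGA16 cells, Gα16-coupled · Also added – β-PEA at EC80 concentration, post-compound challenge · Compound – 3 µM, single point · Incubation – dye loading 75 min at 37 °C, then 30 min room temperature · Measured by – Fluo-8 intracellular calcium dye fluorescence, real-time kinetic reads · Benchmarks – vehicle and agonist controls · Replicates – singlicate, one well per test compound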
# OX1R antag-1: antagonists of human orexin 1 receptor; O43613; CHO/OX1R cells, Fluo-8 calcium fluorescence, orexin A; inhibition, % at 5 µM; actives 0.43% (n = 330,000); AID 434989;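 active means inhibition above its plate's threshold, mean inhibition of all tested compounds on the plate plus 3 SD, cut at about 37% in these data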;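 further: 0% = orexin A challenge wells and 100% = SB-334867-A antagonist wells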
# TAAR1 ag: agonists of human TAAR1; activation, % at 3 µM; Q96RJ0; CHO RD-HGA16 TAAR1, Fluo-8 calcium fluorescence; vehicle wells 0%, saturating PEA agonist 100%; actives 0.99% (n = 360,000);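 active means activation above the mean activation of all test compounds in the run plus 3 SD, cut at about 38% in these data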
#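 System: CHO-derived RD-HGA16 cells with stable Gα16 and human TAAR1. Times: 17-24 h plating, Fluo-8 75 min 37 °C, 30 min RT. Measured by: calcium-sensitive Fluo-8 signal, excitation 470-495, emission 515-575 nm. Read-out basis: % activation relative to PEA EC100 response. Control set: DMSO and PEA EC100. Repeats: no replicates (n 1).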
# CHO parental Ca: counter-screen: ATP calcium response change in parental CHO cells. inhibition, % at 5.6 µM. AID 463079. parental CHO-K1, ATP-induced calcium, Fluo-8 fluorescence. actives 0.63% (n = 330,000);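 active means inhibition above that plate's mean sample inhibition plus 3 SD, cut at about 26% in these data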;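 further: 0% = ATP-challenged DMSO wells and 100% = DMSO wells without ATP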
#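 Assay system: parental CHO cells; Read-out basis: percent inhibition of ATP-evoked calcium rise, normalized to controls; Benchmarks: ATP and no-ATP DMSO wells; Compound dosing: single nominal dose of 5.6 µM per compound; Signal: Fluo-8 calcium dye fluorescence; Also added: ATP as calcium-mobilizing challenge; Repeats: singlicate.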
# GPR7 antag: human neuropeptides B/W receptor 1 antagonism | P48145 | GPR7-expressing cells, fluorescence antagonist assay | inhibition, % at 4.4 µM | actives 1.1% (n = 290,000) | AID 1861; in the data active means inhibition above about 16%, passing the limit was not always enough;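 further: cells stimulated with the agonist NPW; 0% = agonist with vehicle and 100% = vehicle without agonist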
# Target sequence (P48145 whole entry, looked up): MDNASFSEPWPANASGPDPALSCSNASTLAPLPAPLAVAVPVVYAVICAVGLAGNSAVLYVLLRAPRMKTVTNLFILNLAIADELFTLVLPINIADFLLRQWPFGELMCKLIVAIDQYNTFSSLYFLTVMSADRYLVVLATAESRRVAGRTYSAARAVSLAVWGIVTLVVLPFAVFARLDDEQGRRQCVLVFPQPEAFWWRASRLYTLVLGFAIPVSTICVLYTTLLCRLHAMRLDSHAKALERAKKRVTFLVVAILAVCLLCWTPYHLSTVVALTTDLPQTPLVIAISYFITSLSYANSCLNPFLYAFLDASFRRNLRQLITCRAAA
# OX1R antag-2: antagonists of human orexin 1 receptor (OX1R). OX1R-expressing cells, FRET antagonist read-out. inhibition, % at 6.6 µM. actives 1.8% (n = 330,000). AID 485270; in the data active means inhibition mostly above about 38%, no sharp cut-off; inactive means mostly below about 40%;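 further: 0% = agonist challenge alone and 100% = reference antagonist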
# * hit, by the source's call; x = no result shown. Most compounds without a hit are left out; they make up all but 4.6% or so of the library.
SMILES,TAAR1 antag,OX1R antag-1,TAAR1 ag,CHO parental Ca,GPR7 antag,OX1R antag-2
COc1cccc(-c2cc(C(F)(F)F)n3ncc(C(=O)O)c3n2)c1,-6,-24,3,-5,2,51*
CNC(=O)c1cc(Oc2ccc(NC(=O)Nc3ccc(Cl)c(C(F)(F)F)c3)cc2)ccn1,47,39,44*,19,x,47*
CC(O)C(NS(=O)(=O)c1ccc(Cl)cc1)C(=O)OCC(=O)c1c[nH]c2ccccc12 (centres undefined),58*,7,19,16,15,1
CC(C)COP(=O)(OCC(C)C)C(Nc1ccccc1)c1ccccc1 (centres undefined),17,-27,6,-24,7,23
CC(C)(CC(=O)N1CCN(c2ccc(Cl)cc2)CC1)CC1=NS(=O)(=O)c2ccccc2N1,64*,46,34,75*,-12,48
O=C(Nc1ccccc1O)c1ccccc1O,0,9,10,37*,-2,13
Cc1ccc(OCCNS(=O)(=O)c2ccc(N3CCCC3=O)cc2)cc1C,-15,34,8,9,-3,35*
COC(=O)c1c(-c2c(Cl)cccc2Cl)noc1C(=O)NN,3,-40,3,-25,0,8
C=C(C)CSc1nc(N)cc(=O)[nH]1,-3,-10,-1,-5,-1,3
O=C(CSCC(=O)N1CCN(c2ccccc2)CC1)Nc1nc(-c2ccc(Cl)s2)cs1,18,-5,3,15,-10,30
CCOC(=O)c1cnc(SCc2nc(N)nc(Nc3ccc(F)cc3)n2)nc1N,12,16,11,-17,-6,61*
CCC(c1nnnn1C(C)(C)C)N1CCN(C2CCCC2)CC1 (centres undefined),-2,-17,11,2,-1,12
Cc1cccc(-c2ocnc2C(=O)Nc2ccccc2NC(=O)c2ccccn2)c1,18,-26,-2,-12,-20,66*
CC1CS(=O)(=O)CCN1N=Cc1ccc([N+](=O)[O-])o1 (centres undefined),-15,-5,0,-6,x,53*
O=C(Nc1nccs1)C1CCCN1S(=O)(=O)c1ccc(Cl)cc1 (centres undefined),-10,5,5,-17,1,23
CCOC(=O)C1CCCN(C2CC(=O)N(c3cccc(C(F)(F)F)c3)C2=O)C1 (centres undefined),44,-15,43*,-6,-19,9
CCCCC(CC)CNC(=O)C1CC=CCC1C(=O)O (centres undefined),4,-8,37*,-2,-5,9
COc1cc(CNC2CCCCCC2)cc(OC)c1O,-2,3,4,0,-13,8
Cc1csc(=O)n1CCC(=O)OCc1nnc(-c2ccc([N+](=O)[O-])cc2)o1,-7,-16,0,-12,x,50*
CC(C)OC(=O)CSc1nnc(-c2ccc(Cl)cc2Cl)o1,-7,-21,4,-14,-10,16
O=C(CSc1nc2cc(Cl)ccc2s1)Nc1cccc(S(=O)(=O)N2CCOCC2)c1,13,7,6,-8,-5,40
Nc1nc(CSC(=S)N2CCOCC2)nc(Nc2ccccc2)n1,-1,17,0,-13,-10,69*
CCCn1c(=NC(=O)c2ccco2)c(C(=O)OCC)cc2c(=O)n3ccccc3nc21,-14,-30,12,-14,-5,32*
NC(=O)C1CCN(C2=C(Cl)C(=O)c3ccccc3C2=O)CC1,21,3,0,7,-10,62*
COc1ccc(N(CC(=O)NCc2cccs2)S(=O)(=O)c2ccc(F)cc2)cc1,2,-14,1,-20,x,5
SMILES,TAAR1 antag,OX1R antag-1,TAAR1 ag,CHO parental Ca,GPR7 antag,OX1R antag-2
CSc1nnc2c(n1)[nH]c1c(C)cccc12,8,-8,1,-4,0,32
Cc1cc(C)nc(-n2nc(C)cc2NC(=O)CN2CCCC(C)C2)n1 (centres undefined),-10,-6,11,-16,-4,22
CCOC(=O)c1cnc(-c2ccccc2)nc1Oc1cccc(Cl)c1,-3,-20,18,-2,-3,14
CN(C)C(=O)c1ccc(NC(=O)COc2cccc3c2OC(C)(C)C3)cc1,-19,x,5,x,x,x
Oc1ccc(-c2nc3ccccn3c2NCc2ccco2)cc1,52*,2,19,3,-7,19
COc1ccc(N(C(=O)c2ccco2)C(C(=O)NC2CCCC2)c2cc(OC)c(OC)c(OC)c2)cc1 (centres undefined),-1,-15,-3,-7,0,13
Cc1cn(CC(=O)N2CCN(c3ccccn3)CC2)c(=O)[nH]c1=O,9,x,0,x,x,x
Cc1ccc(NC(=O)c2cc(N3C(=O)C=CC3=O)ccc2N2CCOCC2)cc1Cl,51*,25,30,6,-5,5
Cc1ccccc1C(C)NC(=O)COC(=O)Cn1cc(C(F)(F)F)ccc1=O (centres undefined),-5,-46,11,-7,x,15
COc1ccccc1N1CCN(C(=O)C2CCN(C(=O)c3ccc(C(C)(C)C)cc3)CC2)CC1,-24,-26,3,-18,-5,-5
CCCSc1nnc(NC(=O)Nc2ccc(C)cc2)s1,-3,-26,3,-18,-16,13
Cc1cccc(C(=O)OCC(=O)N2c3ccccc3CC2C)c1C (centres undefined),46,x,3,x,x,x
O=C(CC1Oc2ccccc2NC1=O)NCCc1ccccc1 (centres undefined),16,-15,66*,-2,-14,10
O=C(CCCNS(=O)(=O)c1cccc2nsnc12)NC1CCCCC1,8,-20,1,-12,4,80*
CCCNc1[nH]c(=O)n(C)c(=O)c1N=O,6,-21,7,-3,-3,69*
Cc1ccc(-c2nnc(Nc3ccc4c(c3)OCO4)c3ccccc23)cc1S(=O)(=O)NC(C)C,24,38,3,31*,-2,38
CC(=O)Nc1ccc(NC(=O)[C@@H]2CCCN2S(=O)(=O)c2ccc3c(c2)OCCO3)cc1,-5,-15,4,-10,-6,20
COC(C#CCCN(C)C)(c1ccccc1)c1ccccc1,-11,-2,2,3,-7,-11
CS(=O)(=O)O/N=C1\CCCCC1c1ccc([N+](=O)[O-])cc1[N+](=O)[O-] (centres undefined),5,-3,0,-4,4,49*
COc1c2c(cc3c1c(=O)c1ccccc1n3C)OCO2,-9,x,-1,x,x,x
O=C(c1ccc(-c2ccc([N+](=O)[O-])cc2)o1)N1CCCCC1,0,-3,3,-9,5,26
